OX1R antag-1 = antagonists of human orexin 1 receptor (OX1R); hit rate 1.8% among 330,000; OX1R-expressing cells, FRET antagonist read-out; AID 485270; inhibition, % at 6.6 µM; in the data active means inhibition mostly above about 38%, no sharp cut-off; inactive means mostly below about 40%
CHO parental Ca = counter-screen: ATP calcium response change in parental CHO cells. hit rate 0.63% among 330,000. inhibition, % at 5.6 µM. parental CHO-K1, ATP-induced calcium, Fluo-8 fluorescence;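 active means inhibition above that plate's mean sample inhibition plus 3 SD, cut at about 26% in these data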
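Test system: untransfected parental CHO cell line; also added: ATP stimulus; dosing: 5.6 µM, single dose; signal: calcium-sensitive Fluo-8 fluorescence; measure: percent inhibition of ATP-evoked calcium rise, normalized to controls; benchmarks: low control ATP plus DMSO, high control DMSO only; replication: one well per compound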
TAAR1 ag = human TAAR1 agonism; activation, % at 3 µM; hit rate 0.99% among 360,000; CHO RD-HGA16 TAAR1, Fluo-8 calcium fluorescence; vehicle wells 0%, saturating PEA agonist 100%; Q96RJ0;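 active means activation above the mean activation of all test compounds in the run plus 3 SD, cut at about 38% in these data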
Target sequence (Q96RJ0 whole entry, looked up): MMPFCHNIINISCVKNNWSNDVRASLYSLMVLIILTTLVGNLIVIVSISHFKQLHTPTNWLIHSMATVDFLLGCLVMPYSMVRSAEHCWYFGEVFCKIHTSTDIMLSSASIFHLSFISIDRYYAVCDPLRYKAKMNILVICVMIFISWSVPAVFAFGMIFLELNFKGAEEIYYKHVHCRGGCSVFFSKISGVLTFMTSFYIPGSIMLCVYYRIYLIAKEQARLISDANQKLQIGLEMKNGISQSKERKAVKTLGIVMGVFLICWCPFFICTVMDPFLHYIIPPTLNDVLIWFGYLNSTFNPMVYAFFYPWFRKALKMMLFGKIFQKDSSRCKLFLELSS
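test system = CHO RD-HGA16 cells carrying human TAAR1 plus Gα16 | schedule = 17-24 h seeding, 75 min 37 °C dye, 30 min RT | compound dosing = 3 µM single concentration | control set = DMSO and PEA EC100 | replicates = n 1 | signal = Fluo-8 fluorescence, 5 s baseline then 140 s kinetic read | measure = percent activation vs PEA EC100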
OX1R antag-2 = antagonists of human orexin 1 receptor | O43613 | CHO/OX1R cells, Fluo-8 calcium fluorescence, orexin A | inhibition, % at 5 µM | hit rate 0.43% among 330,000;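 active means inhibition above its plate's threshold, mean inhibition of all tested compounds on the plate plus 3 SD, cut at about 37% in these data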
TAAR1 antag = antagonists of human TAAR1 | Q96RJ0 | CHO RD-HGA16 TAAR1, Fluo-8 calcium fluorescence, antagonist | inhibition, % at 3 µM | hit rate 1.5% among 360,000 | AID 624466;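 active means inhibition above a per-plate cutoff, the mean inhibition of test compounds on that plate plus 3 SD, cut at about 49% in these data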
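Material: RD-HGA16 CHO cells with stable hTAAR1 and Gα16; Dosing: single nominal final test compound concentration of 3 µM; Schedule: seeding 17-24 h prior, 75-min 37 °C, 30-min RT dye loading; Detection: kinetic Fluo-8 calcium fluorescence measurement; Measure: % inhibition from peak post-agonist over basal fluorescence ratio; Benchmarks: vehicle and agonist controls.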
NTR1 ag = agonists of human neurotensin receptor NTR1; P30989; NTR1-U2OS beta-arrestin-GFP spot imaging, agonist mode; activation, % at 20 µM; hit rate 0.17% among 330,000;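 active means activation at or above 40% of the spot to cytoplasm intensity ratio, with at least 20 cells analyzed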
A number is an active result; – = inactive; · = no result given. Sampled rows, rich in hits. Any-hit rate of the full collection: about 4%.

SMILES | OX1R antag-1 | CHO parental Ca | TAAR1 ag | OX1R antag-2 | TAAR1 antag | NTR1 ag
CC(=O)Nc1ccc(S(=O)(=O)NCCc2ccc(F)cc2)cc1 | – | – | – | – | – | –
CCCc1c(-c2ccc(OC)cc2)ncn1CCc1ccccc1OC | · | · | – | · | – | ·
Cc1cc(C(=O)COC(=O)c2ccc(N)c([N+](=O)[O-])c2)c(C)n1-c1ccc2c(c1)OCO2 | 47.2 | – | – | – | – | –
COc1cccc(OCC(=O)Nc2c3c(nn2-c2ccccc2)CS(=O)(=O)C3)c1 | – | – | – | – | – | –
CC1=C/C(=N\OS(=O)(=O)c2ccccc2)C(C(C)C)=CC1=O | – | – | · | 51.1 | · | ·
Cc1ccc(NC(=O)c2cccc(S(=O)(=O)NCc3ccccc3)c2)nc1 | 58.8 | – | – | – | – | –
NC(=O)[C@@H]1CCCNc2c(F)cc([N+](=O)[O-])cc2C(=O)N[C@@H](CCC(=O)O)C(=O)N[C@@H](CO)C(=O)N1 | 60 | – | – | – | – | –
CC(=O)Nc1ccc(Nc2ncnc(N)c2[N+](=O)[O-])cc1 | 37 | – | – | – | – | –
COC(=O)N1C[C@H](OCc2cn(-c3cc(Cl)cc(Cl)c3)nn2)[C@H](OCc2cn(-c3cc(Cl)cc(Cl)c3)nn2)C[C@@H]1c1ccccc1Br | · | · | – | · | – | ·
Cc1cc(Cl)c(S(=O)(=O)N2CCCCCC2)cc1OCC(=O)NC1CCCCC1 | – | 78 | – | – | – | –
CCCCCCCCN1C(=O)[C@@H](CC(=O)N2CCCCC2)C[C@@]2(C(=O)OC)C1=C[C@H](C(C)(C)C)O[C@@H]2C | · | · | – | · | – | ·
COc1ccc(-c2cn3cc(Cl)ccc3n2)cc1OC | 45 | – | – | – | – | –
COc1cccc(S(=O)(=O)N(C)C[C@@H]2OCc3cnnn3CCCC(=O)N([C@H](C)CO)C[C@@H]2C)c1 | · | · | – | · | – | ·
O=c1c2oc3ccccc3c2ncn1Cc1ccc(F)cc1 | – | – | – | – | – | –
C[C@H](O)[C@@H]1C(=O)N2CCc3ccc(-c4cccc(F)c4)cc3[C@@H]2C[C@@H]1N(C)C(=O)Nc1ccccc1 | · | · | – | · | – | ·
C[C@H](CO)N1C[C@H](C)[C@@H](CN(C)CC2CCCCC2)Oc2c(NC(=O)CCC(F)(F)F)cccc2C1=O | – | – | – | – | – | –
COc1ccc(Cc2n[nH]c(=S)n2NC(=O)Nc2ccc(Cl)c(Cl)c2)cc1 | 58 | 52 | – | – | – | –
COc1ccc(/C=C/C(=O)N2CCCc3ccccc32)cc1 | – | – | – | – | – | –
O=C(Cc1cccc2ccccc12)Nc1ccc(N2CCOCC2)cc1 | – | – | 39 | – | – | –
CN(c1cccnc1)c1ccc(NC(=O)Cc2c[nH]c3ccccc23)cc1Br | · | · | – | · | – | ·
Cc1ccc(S(=O)(=O)Cc2ccc(C(=O)N3CCN(Cc4ccccc4)CC3)o2)cc1 | – | – | – | – | – | –
CCOCCCn1c(=N)c(C(=O)NCCN2CCOCC2)cc2c(=O)n3cccc(C)c3nc21 | 57 | – | – | – | – | –
CC(C(=O)N1CCCC1)N(c1ccccc1)S(C)(=O)=O (stereo not given) | – | – | – | – | – | –
COc1ccccc1CCNC(=O)C(=O)NCC1OCCN1S(=O)(=O)c1cc(F)ccc1F (stereo not given) | – | – | 38 | – | – | –
COc1ccc(-c2nn(-c3ccccc3)cc2C(=O)Nc2nccs2)cc1 | – | – | – | – | – | –
SMILES | OX1R antag-1 | CHO parental Ca | TAAR1 ag | OX1R antag-2 | TAAR1 antag | NTR1 ag
COc1ccccc1CN1Cc2ccccc2Oc2ccccc2S1(=O)=O | · | · | – | · | – | ·
COCCn1c(C)cc(C(=O)CN2C(=O)NC3(CCCCCC3)C2=O)c1C | 30 | – | – | – | – | –
O=C(CCN=C1NS(=O)(=O)c2ccccc21)OCc1nnc(-c2ccc([N+](=O)[O-])cc2)o1 | 63 | – | – | – | – | –
COc1cccc(/C=C(/C(=O)OCC(=O)NC2CCCC(C)C2C)c2ccccc2)c1 (stereo not given) | – | 65 | – | – | – | ·
O=C(Nc1nc2ccccc2s1)C1CCN(S(=O)(=O)c2cc([N+](=O)[O-])ccc2Cl)CC1 | 84 | 80 | – | 51 | – | –
O=C(Nc1cccc(-c2csc(Nc3cccc(C(F)(F)F)c3)n2)c1)c1ccccc1 | – | – | – | – | – | –
CC(C)(CNC(=S)NCCc1ccccc1)CNC(=S)NCCc1ccccc1 | · | · | 46.2 | · | 61.5 | ·
Cc1cc(NC(=O)CCc2c[nH]c3ccccc23)ccc1Oc1cccnc1 | · | · | – | · | – | ·
COc1ccc(S(=O)(=O)c2nnn(-c3cccc(Cl)c3)c2N)cc1 | – | – | 46 | – | – | –
COC(=O)c1cnc(SCc2ccc([N+](=O)[O-])cc2)n1C | – | – | – | – | – | –
COc1ccc(NC(=O)CSc2nnc3ccc(-c4cccnc4)nn23)cc1 | 63 | – | – | – | – | –
O=C(Nc1ccc2nc(-c3cccs3)c(-c3cccs3)nc2c1)NC1CC1 | 58 | – | – | – | – | –
CCCCNc1ccc2c(c1)OC[C@@H](Cc1ccccc1)NS2(=O)=O | · | · | – | · | – | ·
COC(=O)c1ccc(NC(=O)CN2CCN(CC#N)CC2)cc1 | – | – | – | – | – | –
NC(=O)c1ccc(Nc2nc(C(N)COCc3ccccc3)cs2)cc1 (stereo not given) | · | · | – | · | – | ·
COc1ccc(S(=O)(=O)N(C)CC(=O)NCCCn2ccnc2)cc1Cl | – | – | – | – | – | –
O=S(=O)(c1ccc2c(c1)OCCO2)N1CCN(Cc2ccc3c(c2)OCO3)CC1 | – | – | – | – | – | –
COc1cc2c(cc1OC)CN(C(=S)Nc1ccc(OC(F)F)cc1)CC2 | – | 45 | – | – | – | –
O=C(Nc1cccc(S(=O)(=O)Nc2ccccc2F)c1)c1ccc2ccccc2n1 | 82 | – | – | – | – | –
Nc1cc(S(=O)(=O)Nc2ccc(Cl)cc2)ccc1N1CCOCC1 | – | 36 | – | – | – | –
Cc1ccc(CN(c2ccc(C(=O)NCc3ccccn3)cc2)S(C)(=O)=O)cc1 | – | – | 38 | – | – | –
COCCCN1C(=O)c2ccc(C(=O)OCC(=O)N3CCN(c4ccccc4)CC3)cc2C1=O | 46 | – | – | – | – | –
COCCN(Cc1ccccc1)C(=O)C1CCN(S(=O)(=O)c2ccc3c(c2)OCCO3)CC1 | – | – | – | – | – | –

Compound activity (PubChem)
